This is an account of results in ChEMBL document CHEMBL1166017, “Alpneumines A-H, new anti-melanogenic indole alkaloids from Alstonia pneumatophora” (Bioorg Med Chem, 2010).

As usually defined, the IC50 is the concentration that gives 50% inhibition.

Data set [1] addresses T1, Tyrosinase (Agaricus bisporus, UniProt O42713).
T1 sequence (O42713 whole entry): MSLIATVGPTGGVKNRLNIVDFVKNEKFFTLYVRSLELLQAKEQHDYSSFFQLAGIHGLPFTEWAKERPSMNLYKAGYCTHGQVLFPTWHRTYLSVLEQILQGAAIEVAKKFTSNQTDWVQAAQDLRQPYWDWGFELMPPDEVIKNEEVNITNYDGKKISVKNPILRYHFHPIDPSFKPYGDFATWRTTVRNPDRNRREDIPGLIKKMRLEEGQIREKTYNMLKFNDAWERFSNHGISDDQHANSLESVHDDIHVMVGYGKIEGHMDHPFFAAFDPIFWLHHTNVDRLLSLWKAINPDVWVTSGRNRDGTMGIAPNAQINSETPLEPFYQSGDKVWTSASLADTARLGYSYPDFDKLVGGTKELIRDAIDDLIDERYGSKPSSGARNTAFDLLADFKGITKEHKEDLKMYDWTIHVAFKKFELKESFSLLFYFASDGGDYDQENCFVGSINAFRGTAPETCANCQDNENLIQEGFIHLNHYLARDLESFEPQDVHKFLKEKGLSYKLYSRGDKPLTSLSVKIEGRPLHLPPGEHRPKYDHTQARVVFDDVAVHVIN
The data set is described as follows: Inhibition of mushroom tyrosinase.

The subject of data set [2] is B16. Description: Antimelanogenic activity in mouse B16 cells assessed as decrease in intracellular melanin level after 4 days. The class given is functional, cell-based. Conditions: B16, 96 h. The method in brief: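 B16 cells in DMEM with 10% FBS and penicillin/streptomycin, seeded at 5000 cells/well and preincubated 24 h at 37 °C in 5% CO2. Cultured with IBMX (100 µM) with or without sample at 6.3–100 µM for 48 h, then in fresh medium under the same conditions for a further 48 h. Cells dissolved in 1 N NaOH at 90 °C for 1 h. Relative melanin read at 400 nm. Arbutin was the positive control.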

In data set [3] the test system is B16. The data set is described as follows: Inhibition of tyrosinase expression in mouse B16 cells after 1 hr by Western blotting. The class given is functional, cell-based. The method in brief:
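B16 cells were treated with sample at 50 and 75 µM plus 0.1 mM IBMX, then lysed. Lysates were run on 7.5% SDS–PAGE and transferred to PVDF, which was blocked 1 h in 5% skim milk. Anti-tyrosinase (1:2000) was applied overnight and anti-β-actin (1:2000) for 1 h, followed by HRP-conjugated secondary IgG.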
In general terms: In western blotting, separated proteins are transferred to a membrane and probed.

Data set [4] deals with B16. The data set is described as follows: Cytotoxicity against mouse B16 cells assessed as cell viability after 4 days by MTT assay. The class given is cell-based. Particulars: b16, 96 h. Put shortly:
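B16 cells were cultured as for the melanin assay: IBMX 100 µM and sample at 6.3–100 µM for 4 days. MTT (5 mg/mL solution) was added for 2 h, and the formazan was dissolved in DMSO. Absorbance was read at 550 and 700 nm. Viability was taken from the absorbance difference between samples and controls, in triplicate.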
A general note: Tetrazolium assays rely on reduction of a dye to a coloured formazan, in cell work by metabolically active cells.

For data set [5], the system named is B16. Description: Antimelanogenic activity in mouse B16 cells assessed as decrease in intracellular melanin level at IC50 after 4 days. The class given is functional. Also noted: scale not given: the % may be the effect or the level left.

Each structure is given as a SMILES string. Calls of active or inactive are those of the source. The rule behind the calls is not given here. Bounds are passed on as bounds.

For the compound `COC(=O)C1=C2Nc3c(O)cccc3[C@]23CC[N+]2([O-])C[C@H](C(C)=O)[C@H]1C[C@H]32` (some centres not stated) [ALPNEUMINE A], in data set [1], the IC50 is more than 100 µM.

`COC(=O)C1=C2Nc3c(O)cccc3[C@]23CCN2C[C@H](C(C)=O)[C@H]1C[C@@H]23` [ALPNEUMINE B]: the IC50 in data set [1] was more than 100 µM.

Take `COC(=O)C1=C2Nc3ccccc3[C@]23CC[N+]2([O-])C[C@H](C(C)=O)[C@H]1C[C@H]32` (some centres not stated) [ALPNEUMINE C]: the IC50 in data set [1] was more than 100 µM.

With `COC(=O)C1=C2Nc3c(O)cccc3[C@]23CCN2C[C@@H](C(C)=O)[C@H]1C[C@@H]23` [ALPNEUMINE D], the half-inhibitory concentration (IC50) in data set [1] is more than 100 µM.

With `COC(=O)C1=C2Nc3ccccc3[C@]23CCN2C[C@@H](C(C)=O)[C@H]1C[C@@H]23` [ALPNEUMINE E], the results for the IC50 in data set [1] and in data set [2] were more than 100 µM and 71.4 µM, respectively.

As for `COC(=O)[C@@]12CO[C@@]3(O)[C@H]1CCN1CC[C@H]3[C@@H]1c1c2[nH]c2ccccc12` [ALPNEUMINE F], the IC50 in data set [1] was more than 100 µM.

Consider `CC[C@]12CCC[N+]3([O-])CCc4c(n(c5ccccc45)[C@@](O)(C(=O)OC)C1)[C@H]23` (some centres not stated) [ALPNEUMINE G], for which the IC50 is more than 100 µM in data set [1] and 58.3 µM in data set [2]. The result in data set [3] was Active. Besides, the values for the Activity result in data set [4] and in data set [5] were “Dose-dependent effect” and less than 50%, respectively.

Turning to `COC(=O)[C@@]12COCC[C@H]3[C@@H]1CC[N@+](C)([O-])[C@H]3c1c2[nH]c2ccccc12` [ALPNEUMINE H], the IC50 in data set [1] is more than 100 µM.

Regarding `CC[C@@]12C=C(C(=O)OC)n3c4c(c5ccccc53)CCN(CCC1)[C@H]42` [APOVINCAMINE], the IC50 in data set [2] stood at 49.8 µM. For the same compound, the Activity in data set [5] is given as less than 50%.

Take `CC[C@]12CCCN3CCc4c(n(c5ccccc45)[C@@](O)(C(=O)OC)C1)[C@@H]32` [VINCAMINE]: the IC50 in data set [2] is 68.9 µM. The Activity in data set [5] was less than 50%.
